Source: publication PMC3483883 (Bioorganic & medicinal chemistry letters, 2012)
Each block holds one molecule with its values, some of them ahead of it.

How the values were obtained:
LdTopIB [1] = target: T1, LdTopIB (Leishmania donovani, UniProt A0A3Q8IHS4+Q8WQM6); test: Supercoiled plasmid DNA TopIB-mediated cleavage assay, LdTopIB; assay type: biochemical
hTopIB [2] = target: T2, hTopIB (Homo sapiens, UniProt P11387); test: Plasmid DNA relaxation assay, hTopIB; assay type: biochemical
T2 sequence (P11387 1-765): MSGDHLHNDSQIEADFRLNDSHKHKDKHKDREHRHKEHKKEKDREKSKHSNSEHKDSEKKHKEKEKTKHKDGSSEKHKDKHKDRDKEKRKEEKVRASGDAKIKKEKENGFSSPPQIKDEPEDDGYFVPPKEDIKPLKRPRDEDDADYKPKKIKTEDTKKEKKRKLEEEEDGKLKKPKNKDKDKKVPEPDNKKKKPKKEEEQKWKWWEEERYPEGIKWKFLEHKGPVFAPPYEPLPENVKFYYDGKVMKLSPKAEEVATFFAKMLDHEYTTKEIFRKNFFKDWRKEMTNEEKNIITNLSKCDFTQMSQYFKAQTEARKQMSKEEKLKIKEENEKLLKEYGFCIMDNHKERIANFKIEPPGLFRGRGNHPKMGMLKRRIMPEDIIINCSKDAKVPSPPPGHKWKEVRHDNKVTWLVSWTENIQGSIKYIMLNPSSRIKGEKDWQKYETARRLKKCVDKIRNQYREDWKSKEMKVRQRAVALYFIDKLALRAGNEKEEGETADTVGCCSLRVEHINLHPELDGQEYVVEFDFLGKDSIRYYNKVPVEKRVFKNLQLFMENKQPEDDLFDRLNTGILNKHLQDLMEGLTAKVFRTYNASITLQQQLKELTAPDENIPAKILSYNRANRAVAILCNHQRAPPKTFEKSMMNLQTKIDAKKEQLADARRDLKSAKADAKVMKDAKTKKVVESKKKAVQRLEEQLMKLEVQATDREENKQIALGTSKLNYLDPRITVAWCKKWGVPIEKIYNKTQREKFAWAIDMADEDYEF

[3] = tested on: Leishmania donovani (axenic amastigotes); test: Antiprotozoal activity against L. donovani axenic amastigotes; assay type: cell-based; details: read-out: Leishmania donovani IC50
[4] = tested on: L. infantum promastigotes; test: Activity against L. infantum promastigotes; assay type: cell-based; details: Leishmania infantum, read-out: IC50 against L. infantum promastigotes
[5] = tested on: Trypanosoma brucei rhodesiense (bloodstream forms); test: Antiprotozoal activity against T. brucei rhodesiense bloodstream forms; assay type: cell-based; details: read-out: Trypanosoma brucei rhodesiense IC50
hTopIB [6] = target: T2, hTopIB; test: Supercoiled plasmid DNA TopIB-mediated cleavage assay, hTopIB; assay type: biochemical; details: 100 μM
L6 cell cytotoxicity = assay type: cell-based; details: rat, L6 cells (rat skeletal myoblasts)
[7] = tested on: Murine macrophages BALB/c; test: Toxicity against BALB/c murine macrophages; assay type: cell-based; details: Mus musculus, Macrophage, read-out: Murine macrophages BALB/c IC50
[8] = tested on: Leishmania donovani, Trypanosoma brucei rhodesiense, Trypanosoma cruzi; test: Antiprotozoal activity against all the studied protozoa; assay type: cell-based; details: read-out: IC50 values against all the studied protozoa
How it was run: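 In vitro growth-inhibition IC50 against L. donovani, T. cruzi and T. b. rhodesiense. Values are averages of at least two independent assays, each run in duplicate. Reference drugs in the same set are melarsoprol, benznidazole, miltefosine and podophyllotoxin.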

LdTopIB [9] = target: T1, LdTopIB; test: Plasmid DNA relaxation assay, LdTopIB; assay type: biochemical
[10] = tested on: fluconazole resistant Candida albicans strains; details: series of strains; cited from earlier work
leukotriene B4 ω-oxidase = details: read-out: IC50 leukotriene B4 ω-oxidase; suicide inhibitor; cited from earlier work
[11] = tested on: L. infantum promastigotes; details: 400 μM, 24 h

- inhibition of catalytic activity of LdTopIB (LdTopIB [1]; 100 μM): inhibits the catalytic activity
- enzymatic activity of LdTopIB after pre-incubation (LdTopIB [1]; pre-incubated 15 min with 100 μM before DNA and CPT): fully inhibited
- EC50 (hTopIB [2]): > 100 µM
- inhibition of hTopIB at 100 μM (hTopIB [2]): neither 2-TDA nor 2-HDA was inhibitory
- IC50 [3]: 17.8 µM
- IC50 [4]: 14.9 µM
- IC50 [5]: 83.6 µM
- inhibition of hTopIB (hTopIB [6]): no inhibition
- IC50 [8]: 17.8 to 83.6 µM
- EC50 (LdTopIB [9]): 28.7 ± 1.3 µM
SMILES: CCCCCCCCCCCCCC#CC(=O)O [2-HDA, 2-hexadecynoic acid]
- IC50 (L6 cell cytotoxicity): 340 µM
- IC50 [7]: > 100 µM

SMILES: CCCCCCCCCCCCCCCC#CC(=O)O [2-ODA, 2-octadecynoic acid]
- EC50 (LdTopIB [9]): 5.3 ± 0.7 µM

- EC50 (hTopIB [2]): > 100 µM
- inhibition of hTopIB at 100 μM (hTopIB [2]): neither 2-TDA nor 2-HDA was inhibitory
- IC50 [8]: 24.7 to 255 µM
- EC50 (LdTopIB [9]): 67.8 ± 1.1 µM
SMILES: CCCCCCCCCCCC#CC(=O)O [2-TDA, 2-tetradecynoic acid]

SMILES: CCCCCCCCCCCC#CCCCCC(=O)O [6-ODA, 6-octadecynoic acid]
- IC50 against fluconazole resistant Candida albicans strains [10]: 0.45 to 0.65 µg/mL

SMILES: C#CCCCCCCCCCCCCCCCC(=O)O [17-ODA, 17-octadecynoic acid]
- IC50 (leukotriene B4 ω-oxidase): < 5 µM

SMILES: CC[C@@]1(O)C(=O)OCc2c1cc1n(c2=O)Cc2cc3ccccc3nc2-1 [CPT, camptothecin, reference compound]
- EC50 (LdTopIB [9]): 0.67 ± 0.08 µM

SMILES: Nc1nc(N)nc(Nc2ccc([As]3SCC(CO)S3)cc2)n1 (stereo not shown) [Melarsoprol, reference compound]
- IC50 [5]: 0.0075 µM

SMILES: OO [hydrogen peroxide]
- apoptotic cells (Annexin-V-FITC) [11]: positive test
